From ChEMBL document CHEMBL1132990, “Synthesis, conformational analysis, and biological activity of C-thioribonucleosides related to tiazofurin” (J Med Chem, 2000)

Experiments:
K562 [1] = assay: Concentration required to inhibit 50% of the cell proliferation of the Human myelogenous leukemia K562 cells.; assay type: functional, cell-based
Summary of the method: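 K562 cells in log phase (RPMI 1640 + 10% FBS, 5% CO2, 37 °C), seeded at 1 × 10⁵ cells/mL and exposed continuously to compounds (0.5-100 µM, in saline) or saline for 48 h. Cells counted by Coulter counter; inhibition = % reduction in proliferation versus saline; IC50 = concentration giving 50% inhibition at 48 h.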

K562 [2] = assay: Tested for the influence on the ribonucleotide (IMP) concentration in myelogenous leukemia K562 cell culture.; assay type: functional, Homo sapiens
Summary of the method: (§1)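 Cultured K562 cells given 100 µM compound (2 µM for reference furanoside) or saline for 2 h at 37 °C, then centrifuged, washed once in cold saline and extracted with cold 10% trichloroacetic acid before nucleotide pool measurement.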

K562 [3] = assay: Tested for the influence on the ribonucleotide (GTP) concentration in myelogenous leukemia K562 cell culture.; assay type: functional, Homo sapiens; summary of the method: as §1
[4] = biological target: Inosine-5'-monophosphate dehydrogenase (IMPDH) (Homo sapiens) (UniProt P20839+P12268); assay: Inhibitory activity against Inosine-5'-monophosphate dehydrogenase in human myelogenous leukemia K562 cells in culture.; assay type: cell-based; conditions: concentration not given here
Sequence of Inosine-5'-monophosphate dehydrogenase (IMPDH) (Homo sapiens) (P20839 whole entry, looked up, other chains not shown): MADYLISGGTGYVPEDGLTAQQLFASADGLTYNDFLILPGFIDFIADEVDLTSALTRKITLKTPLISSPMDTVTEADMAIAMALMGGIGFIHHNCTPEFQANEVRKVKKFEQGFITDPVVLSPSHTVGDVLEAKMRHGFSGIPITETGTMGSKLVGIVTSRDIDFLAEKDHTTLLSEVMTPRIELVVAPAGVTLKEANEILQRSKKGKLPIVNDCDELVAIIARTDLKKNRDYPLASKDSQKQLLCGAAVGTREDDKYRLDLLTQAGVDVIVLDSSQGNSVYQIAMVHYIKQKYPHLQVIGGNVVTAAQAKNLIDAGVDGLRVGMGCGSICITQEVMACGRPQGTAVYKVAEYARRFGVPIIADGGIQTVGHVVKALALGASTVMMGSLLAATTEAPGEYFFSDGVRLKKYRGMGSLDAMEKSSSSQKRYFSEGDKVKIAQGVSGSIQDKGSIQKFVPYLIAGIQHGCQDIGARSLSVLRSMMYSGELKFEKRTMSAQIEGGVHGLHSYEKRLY

Row | IC50 (K562 [1]) [µM] | inhibition [4] [%] | Structure (SMILES) | Control (K562 [2]) [%] | Control (K562 [3]) [%]
1 | 4700 | – | NC(=O)c1coc([C@@H]2S[C@H](CO)[C@H](O)C2O)c1 (stereo not given in full) [FURANTHIOFURIN] | 105 | 66.1
2 | 67 | – | NC(=O)c1csc([C@@H]2S[C@H](CO)[C@H](O)C2O)c1 (stereo not given in full) [THIOPHENTHIOFURIN] | 111 | 83.9
3 | 1.7 | 76 | NC(=O)c1csc([C@@H]2O[C@H](CO)[C@@H](O)[C@H]2O)c1 | 112 | 96.6
